{"source": "ChEMBL document CHEMBL4610112", "about": "“Novel Pyrrolopyridone Bromodomain and Extra-Terminal Motif (BET) Inhibitors Effective in Endocrine-Resistant ER+ Breast Cancer with Acquired Resistance to Fulvestrant and Palbociclib” (J Med Chem, 2020)", "key": {"[1]": {"experiment": "Tmax in CD1 mouse at 30 mg/kg, po by LC-MS/MS analysis", "type": "ADME, organism-based", "details": "in vivo", "procedure,_shortened": "(§1)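 HCl salt dosed to CD1 mice in 30% PEG400/70% (10% HP-β-CD in water) (v/v), at 1 mg/mL for iv (5 mg/kg) or 3 mg/mL for oral gavage (30 mg/kg). Blood sampled at 0, 0.0833 (iv only), 0.25, 0.5, 1, 2, 4, 8 and 24 h, n = 3 per time point. Plasma levels measured by LC/MS/MS.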"}, "[2]": {"experiment": "Volume of distribution at steady state in CD1 mouse at 5 mg/kg, iv by LC-MS/MS analysis", "type": "ADME, organism-based", "details": "in vivo", "procedure,_shortened": "as §1"}, "[3]": {"experiment": "Protein binding in plasma (unknown origin)", "type": "ADME, cell-free", "details": "human", "procedure,_shortened": "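Protein binding reported as percent bound, ketoconazole as reference compound. Run by a contract lab.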"}, "[4]": {"experiment": "Oral bioavailability in CD1 mouse at 30 mg/kg by LC-MS/MS analysis", "type": "ADME, organism-based", "details": "in vivo", "procedure,_shortened": "as §1"}, "CYP2C8": {"target": "CYP2C8 (Homo sapiens, UniProt P10632)", "sequence (P10632 whole entry)": "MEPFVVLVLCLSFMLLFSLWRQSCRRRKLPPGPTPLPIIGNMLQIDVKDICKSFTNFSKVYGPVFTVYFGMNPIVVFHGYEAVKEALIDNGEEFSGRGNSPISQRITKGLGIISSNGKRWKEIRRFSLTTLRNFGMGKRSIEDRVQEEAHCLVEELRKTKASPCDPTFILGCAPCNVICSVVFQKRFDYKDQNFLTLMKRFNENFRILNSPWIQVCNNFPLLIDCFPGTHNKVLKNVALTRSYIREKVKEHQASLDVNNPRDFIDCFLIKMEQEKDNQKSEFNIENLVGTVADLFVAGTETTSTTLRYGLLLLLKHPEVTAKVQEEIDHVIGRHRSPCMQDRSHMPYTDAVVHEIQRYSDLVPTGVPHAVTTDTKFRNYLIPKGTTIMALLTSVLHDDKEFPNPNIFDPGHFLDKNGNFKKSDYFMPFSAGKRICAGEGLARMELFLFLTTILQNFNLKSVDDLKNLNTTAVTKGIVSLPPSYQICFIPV", "experiment": "Inhibition of human CYP2C8 at 10 uM", "type": "ADME"}, "CYP3A4": {"target": "CYP3A4 (Homo sapiens, UniProt P08684)", "sequence (P08684 whole entry)": "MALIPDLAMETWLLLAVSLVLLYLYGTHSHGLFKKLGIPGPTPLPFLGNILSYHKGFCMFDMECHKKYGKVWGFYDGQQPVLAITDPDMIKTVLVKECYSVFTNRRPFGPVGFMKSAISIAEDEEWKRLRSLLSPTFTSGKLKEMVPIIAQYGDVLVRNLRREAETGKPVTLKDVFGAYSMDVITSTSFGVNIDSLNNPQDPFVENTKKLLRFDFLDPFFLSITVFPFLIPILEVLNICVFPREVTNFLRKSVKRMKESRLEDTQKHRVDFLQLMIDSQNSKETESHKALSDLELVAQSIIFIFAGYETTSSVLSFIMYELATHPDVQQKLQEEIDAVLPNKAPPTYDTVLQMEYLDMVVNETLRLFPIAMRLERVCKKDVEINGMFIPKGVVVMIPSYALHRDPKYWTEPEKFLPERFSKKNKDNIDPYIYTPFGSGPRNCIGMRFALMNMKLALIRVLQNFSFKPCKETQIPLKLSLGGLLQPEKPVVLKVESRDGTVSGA", "experiment": "Inhibition of human CYP3A4 at 10 uM", "type": "ADME"}, "CYP2D6": {"target": "CYP2D6 (Homo sapiens, UniProt P10635)", "sequence (P10635 whole entry)": "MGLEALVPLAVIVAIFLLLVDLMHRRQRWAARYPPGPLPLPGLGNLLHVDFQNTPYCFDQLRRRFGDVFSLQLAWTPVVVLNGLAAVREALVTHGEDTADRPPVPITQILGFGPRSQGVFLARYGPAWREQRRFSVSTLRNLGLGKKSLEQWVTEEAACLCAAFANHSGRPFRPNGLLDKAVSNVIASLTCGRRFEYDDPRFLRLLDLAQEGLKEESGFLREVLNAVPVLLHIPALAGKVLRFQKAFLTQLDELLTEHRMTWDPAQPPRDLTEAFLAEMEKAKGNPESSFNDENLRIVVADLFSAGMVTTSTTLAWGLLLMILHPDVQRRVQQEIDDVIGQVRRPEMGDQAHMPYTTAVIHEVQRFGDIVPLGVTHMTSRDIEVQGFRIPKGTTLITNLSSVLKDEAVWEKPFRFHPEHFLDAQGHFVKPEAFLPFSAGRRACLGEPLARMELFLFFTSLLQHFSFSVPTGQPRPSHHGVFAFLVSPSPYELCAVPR", "experiment": "Inhibition of human CYP2D6 at 10 uM", "type": "ADME"}, "[5]": {"experiment": "Half life in CD1 mouse at 30 mg/kg, po by LC-MS/MS analysis", "type": "ADME, organism-based", "details": "in vivo", "procedure,_shortened": "(§2)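 HCl salt dosed to CD1 mice iv (1 mg/mL) or by oral gavage (3 mg/mL) in 30% PEG400/70% (10% HP-β-CD in water) (v/v). Blood sampled at 0, 0.0833 (iv only), 0.25, 0.5, 1, 2, 4, 8 and 24 h, n = 3 per time point. Plasma levels measured by LC/MS/MS.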"}, "[6]": {"experiment": "AUC in CD1 mouse at 5 mg/kg, iv by LC-MS/MS analysis", "type": "ADME, organism-based", "details": "in vivo", "procedure,_shortened": "as §2"}, "[7]": {"experiment": "AUC in CD1 mouse at 30 mg/kg, po by LC-MS/MS analysis", "type": "ADME, organism-based", "details": "in vivo", "procedure,_shortened": "as §2"}, "[8]": {"experiment": "Toxicity in human MCF7:TAM1 cells xenografted ovariectomized athymic Nude-Foxn1 mouse assessed as adverse sign t at 50 mg/kg/day, po administered via gavage for 4 weeks", "type": "organism-based", "details": "in vivo, 672 h", "procedure,_shortened": "(§3)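 MCF-7:TAM1 tumors established in 4–6-week-old female ovariectomized athymic nude mice (nude/Foxn1) given tamoxifen 1.5 mg/mouse daily. […] Body weight tracked against pretreatment, with overt toxicity signs observed. Vehicle and tamoxifen (1.5 mg/mouse/day po) groups as comparators.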"}, "CYP2C19": {"target": "CYP2C19 (Homo sapiens, UniProt P33261)", "sequence (P33261 whole entry)": "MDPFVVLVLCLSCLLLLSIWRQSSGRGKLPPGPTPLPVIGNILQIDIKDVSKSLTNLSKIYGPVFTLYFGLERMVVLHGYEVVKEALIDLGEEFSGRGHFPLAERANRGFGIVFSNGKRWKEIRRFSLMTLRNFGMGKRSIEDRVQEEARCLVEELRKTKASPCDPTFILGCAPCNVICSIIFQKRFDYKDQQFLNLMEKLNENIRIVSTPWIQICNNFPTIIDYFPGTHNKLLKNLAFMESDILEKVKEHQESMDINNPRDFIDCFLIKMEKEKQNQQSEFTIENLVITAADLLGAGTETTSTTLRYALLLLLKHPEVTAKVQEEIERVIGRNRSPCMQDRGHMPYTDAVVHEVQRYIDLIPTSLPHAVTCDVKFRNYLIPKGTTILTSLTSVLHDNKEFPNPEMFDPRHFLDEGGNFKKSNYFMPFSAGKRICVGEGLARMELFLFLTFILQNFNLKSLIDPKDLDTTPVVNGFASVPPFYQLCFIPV", "experiment": "Inhibition of human CYP2C19 at 10 uM", "type": "ADME"}, "[9]": {"experiment": "Clearance in CD1 mouse at 5 mg/kg, iv by LC-MS/MS analysis", "type": "ADME, organism-based", "details": "in vivo", "procedure,_shortened": "as §2"}, "[10]": {"experiment": "Kinetic solubility of the compound in pH 7.4 PBS buffer", "type": "physicochemical", "details": "read-out: Kinetic_solubility", "procedure,_shortened": "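Kinetic solubility in PBS at pH 7.4, progesterone as reference compound. Run by a contract lab.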"}, "[11]": {"experiment": "Half life in CD1 mouse at 5 mg/kg, iv by LC-MS/MS analysis", "type": "ADME, organism-based", "details": "in vivo", "procedure,_shortened": "as §2"}, "[12]": {"experiment": "Intrinsic clearance in human hepatocytes assessed per million cells", "type": "ADME, cell-based, Hepatocyte", "details": "read-out: CLH"}, "[13]": {"experiment": "Toxicity in human MCF7:TAM1 cells xenografted ovariectomized athymic Nude-Foxn1 mouse assessed as effect on body weight at 50 mg/kg/day, po administered via gavage for 4 weeks", "type": "organism-based", "details": "in vivo, 672 h", "procedure,_shortened": "as §3"}, "CYP2C9": {"target": "CYP2C9 (Homo sapiens, UniProt P11712)", "sequence (P11712 whole entry)": "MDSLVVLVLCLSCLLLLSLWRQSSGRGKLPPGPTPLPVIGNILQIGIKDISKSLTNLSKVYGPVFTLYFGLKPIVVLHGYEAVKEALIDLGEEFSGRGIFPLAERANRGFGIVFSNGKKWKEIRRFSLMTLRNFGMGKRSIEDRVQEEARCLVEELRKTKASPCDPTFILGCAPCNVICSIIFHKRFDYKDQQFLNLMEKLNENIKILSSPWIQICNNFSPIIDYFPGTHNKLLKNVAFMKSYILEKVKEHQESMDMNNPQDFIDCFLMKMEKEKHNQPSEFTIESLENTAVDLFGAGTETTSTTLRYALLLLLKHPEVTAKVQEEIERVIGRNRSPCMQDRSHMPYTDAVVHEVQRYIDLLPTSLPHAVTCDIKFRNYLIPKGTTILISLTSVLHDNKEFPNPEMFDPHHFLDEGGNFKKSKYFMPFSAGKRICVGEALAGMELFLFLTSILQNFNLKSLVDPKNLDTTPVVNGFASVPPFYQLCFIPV", "experiment": "Inhibition of human CYP2C9 at 10 uM", "type": "ADME"}, "[14]": {"experiment": "Half life in human hepatocytes", "type": "ADME, cell-based, Hepatocyte"}, "[15]": {"experiment": "Cmax in CD1 mouse at 30 mg/kg, po by LC-MS/MS analysis", "type": "ADME, organism-based", "parameters": "dose 30 mg/kg, route oral", "details": "in vivo", "procedure,_shortened": "as §2"}, "[16]": {"target": "Voltage-gated inwardly rectifying potassium channel KCNH2 (Homo sapiens, UniProt Q12809)", "sequence (Q12809 whole entry)": "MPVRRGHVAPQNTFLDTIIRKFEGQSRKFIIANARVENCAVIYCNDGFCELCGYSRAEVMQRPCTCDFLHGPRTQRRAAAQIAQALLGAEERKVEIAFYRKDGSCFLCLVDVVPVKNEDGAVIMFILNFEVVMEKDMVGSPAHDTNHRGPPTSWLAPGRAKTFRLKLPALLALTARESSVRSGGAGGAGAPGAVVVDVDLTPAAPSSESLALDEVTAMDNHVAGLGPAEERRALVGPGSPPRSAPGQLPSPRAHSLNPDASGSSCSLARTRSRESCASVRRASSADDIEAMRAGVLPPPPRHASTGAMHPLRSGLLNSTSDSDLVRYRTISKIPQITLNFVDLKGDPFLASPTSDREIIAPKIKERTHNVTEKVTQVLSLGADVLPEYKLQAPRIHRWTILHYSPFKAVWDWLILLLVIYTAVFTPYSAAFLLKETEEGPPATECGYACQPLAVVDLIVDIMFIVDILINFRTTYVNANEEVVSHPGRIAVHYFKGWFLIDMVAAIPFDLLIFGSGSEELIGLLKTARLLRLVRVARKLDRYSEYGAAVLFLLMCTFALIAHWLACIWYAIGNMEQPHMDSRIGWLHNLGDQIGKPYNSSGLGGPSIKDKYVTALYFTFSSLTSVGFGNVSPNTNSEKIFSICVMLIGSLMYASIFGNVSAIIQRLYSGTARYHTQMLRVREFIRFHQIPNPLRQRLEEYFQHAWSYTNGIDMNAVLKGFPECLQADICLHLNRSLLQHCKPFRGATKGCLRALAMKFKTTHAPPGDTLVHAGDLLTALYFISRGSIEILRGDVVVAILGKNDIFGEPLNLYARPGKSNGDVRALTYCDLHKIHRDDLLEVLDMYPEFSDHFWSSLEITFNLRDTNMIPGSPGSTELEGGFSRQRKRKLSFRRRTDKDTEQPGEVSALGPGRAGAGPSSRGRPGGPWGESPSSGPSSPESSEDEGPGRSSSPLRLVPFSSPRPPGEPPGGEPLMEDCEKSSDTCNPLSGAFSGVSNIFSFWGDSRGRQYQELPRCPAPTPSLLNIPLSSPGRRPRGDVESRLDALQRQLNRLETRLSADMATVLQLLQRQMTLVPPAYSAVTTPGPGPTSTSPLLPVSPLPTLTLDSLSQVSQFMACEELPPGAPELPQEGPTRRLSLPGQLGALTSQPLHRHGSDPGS", "experiment": "Inhibition of human ERG stably expressed in HEK293 cells", "type": "cell-based", "procedure,_shortened": "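hERG inhibition measured in HEK293 cells stably transfected with the hERG gene, IC50 determined, dofetilide as positive control. Run by a contract lab.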"}, "CYP1A2": {"target": "CYP1A2 (Homo sapiens, UniProt P05177)", "sequence (P05177 whole entry)": "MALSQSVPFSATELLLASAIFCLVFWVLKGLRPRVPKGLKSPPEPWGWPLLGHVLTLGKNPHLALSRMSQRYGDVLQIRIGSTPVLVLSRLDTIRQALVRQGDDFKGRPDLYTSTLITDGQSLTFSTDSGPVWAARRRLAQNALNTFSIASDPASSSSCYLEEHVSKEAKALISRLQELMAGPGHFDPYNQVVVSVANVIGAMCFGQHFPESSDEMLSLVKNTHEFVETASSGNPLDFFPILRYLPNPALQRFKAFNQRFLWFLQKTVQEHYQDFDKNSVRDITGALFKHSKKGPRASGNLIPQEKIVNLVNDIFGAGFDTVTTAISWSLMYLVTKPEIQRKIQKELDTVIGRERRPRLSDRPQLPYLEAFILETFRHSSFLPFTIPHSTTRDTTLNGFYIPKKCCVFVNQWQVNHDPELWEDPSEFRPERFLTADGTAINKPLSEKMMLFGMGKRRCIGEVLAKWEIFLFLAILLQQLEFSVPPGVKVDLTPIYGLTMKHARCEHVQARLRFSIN", "experiment": "Inhibition of human CYP1A2 at 10 uM", "type": "ADME"}, "CYP2A6": {"target": "CYP2A6 (Homo sapiens, UniProt P11509)", "sequence (P11509 whole entry)": "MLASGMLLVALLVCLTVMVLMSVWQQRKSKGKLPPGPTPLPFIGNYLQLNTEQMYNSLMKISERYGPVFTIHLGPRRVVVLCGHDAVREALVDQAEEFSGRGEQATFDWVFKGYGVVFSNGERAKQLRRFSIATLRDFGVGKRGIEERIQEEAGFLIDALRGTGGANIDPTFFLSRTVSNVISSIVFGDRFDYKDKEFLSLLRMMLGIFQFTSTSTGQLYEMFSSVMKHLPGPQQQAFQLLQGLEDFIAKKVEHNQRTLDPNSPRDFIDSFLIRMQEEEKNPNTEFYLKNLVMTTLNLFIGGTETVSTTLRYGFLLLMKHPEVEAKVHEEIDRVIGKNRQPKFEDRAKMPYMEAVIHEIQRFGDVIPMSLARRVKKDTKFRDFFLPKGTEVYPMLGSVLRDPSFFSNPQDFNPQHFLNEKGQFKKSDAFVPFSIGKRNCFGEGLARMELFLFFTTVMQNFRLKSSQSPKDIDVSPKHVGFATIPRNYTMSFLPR", "experiment": "Inhibition of human CYP2A6 at 10 uM", "type": "ADME"}, "MCF7:TAM1": {"test_system": "MCF7:TAM1", "experiment": "Antitumor activity against human MCF7:TAM1 cells xenografted in ovariectomized athymic Nude-Foxn1 mouse assessed as tumor growth inhibition at 30 mg/kg/day, po administered via gavage for 4 weeks relative to control", "type": "functional", "details": "672 h, read-out: TGI", "procedure,_shortened": "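MCF-7:Tam1 tumours established in 4–6 week old female ovariectomized athymic nude mice given daily tamoxifen 1.5 mg/mouse. […] Fulvestrant 1 (mg/mouse)/week sc. Tumour volume measured weekly by calipers as length × width² × π/6.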"}, "[17]": {"experiment": "Induction of thrombocytopenia in Sprague-Dawley rat assessed as platelet count […] at 25 mg/kg, po administered via gavage daily for 10 days (reference value: […])", "type": "organism-based", "details": "in vivo, 240 h"}}}
{"compound": "CCS(=O)(=O)Nc1cc(-c2cn(C)c3c(=O)[nH]ccc23)cc2c1ccn2C(C)(c1ccccn1)c1ccccn1.Cl", "values": [{"measurement": "Tmax", "setting": "[1]", "value": 0.25, "unit": "h"}, {"measurement": "Vdss", "setting": "[2]", "value": 1.49, "unit": "L/kg"}, {"measurement": "PPB", "setting": "[3]", "value": 97.98, "unit": "%"}, {"measurement": "F", "setting": "[4]", "value": 49, "unit": "%"}, {"measurement": "inhibition at 10 µM", "setting": "CYP2C8", "value": 84.2, "unit": "%"}, {"measurement": "inhibition at 10 µM", "setting": "CYP3A4", "value": 50.6, "unit": "%"}, {"measurement": "inhibition at 10 µM", "setting": "CYP2D6", "value": 14.5, "unit": "%"}, {"measurement": "t1/2", "setting": "[5]", "value": 2.9, "unit": "h"}, {"measurement": "AUC", "setting": "[6]", "value": 3208, "unit": "ng·h/mL"}, {"measurement": "AUC", "setting": "[7]", "value": 9598, "unit": "ng·h/mL"}, {"measurement": "Activity", "setting": "[8]", "value": "Non-Toxic"}, {"measurement": "inhibition at 10 µM", "setting": "CYP2C19", "value": 31.8, "unit": "%"}, {"measurement": "clearance", "setting": "[9]", "value": 25.5, "unit": "mL/min/kg"}, {"measurement": "solubility kinetic", "setting": "[10]", "value": 73.4, "unit": "µM"}, {"measurement": "t1/2", "setting": "[11]", "value": 1.95, "unit": "h"}, {"measurement": "hepatocyte CLint", "setting": "[12]", "value": 6.86, "unit": "µL/min/1e6 cells"}, {"measurement": "Activity", "setting": "[13]", "value": "Non-Toxic"}, {"measurement": "inhibition at 10 µM", "setting": "CYP2C9", "value": 30.7, "unit": "%"}, {"measurement": "t1/2", "setting": "[14]", "value": 3.37, "unit": "h"}, {"measurement": "Cmax", "setting": "[15]", "value": 3090, "unit": "ng/mL"}, {"measurement": "IC50", "setting": "[16]", "value": 29.3, "unit": "µM"}, {"measurement": "inhibition at 10 µM", "setting": "CYP1A2", "value": 2.29, "unit": "%"}, {"measurement": "inhibition at 10 µM", "setting": "CYP2A6", "value": 7.47, "unit": "%"}, {"measurement": "inhibition in vivo at 30 mg/kg/day", "setting": "MCF7:TAM1", "value": 106, "unit": "%"}, {"measurement": "platelet count", "setting": "[17]", "value": "1050 10^3/µL"}]}
